The record followed here is ChEMBL document CHEMBL1155468, “Syntheses and evaluation of anticonvulsant profile and teratogenicity of novel amide derivatives of branched aliphatic carboxylic acids with 4-aminobenzensulfonamide” (J Med Chem, 2010).

In series [1] the test system is Mus musculus. The experiment in a line: Anticonvulsant activity in CF1 albino mouse assessed as inhibition of maximal electroshock-induced seizures at 100 mg/kg, ip after 0.5 hrs. Format: functional, organism-based. Set-up: dose 100 mg/kg. Put shortly:
(§1)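 Test compounds suspended in 0.5% methylcellulose and given ip to adult male CF no. 1 albino mice (18-25 g) at 0.01 mL/g body weight before maximal electroshock challenge.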
(In general: Protection in the maximal electroshock model is a classic sign of anticonvulsant action.)

In series [2] the test system is Mus musculus. Nature of the series: Neurotoxicity in CF1 albino mouse assessed as motor impairment at 100 mg/kg, ip after 4 hrs. The series is classed as toxicity, organism-based. Set-up: dose 100 mg/kg, route intraperitoneal. Particulars: in vivo.
In series [3] the test system is Mus musculus. Nature of the series: Anticonvulsant activity in CF1 albino mouse assessed as inhibition of maximal electroshock-induced seizures at 30 mg/kg, ip after 0.5 hrs. The series is classed as functional, organism-based. More on the design: dose 30 mg/kg. Put shortly:
as §1

Series [4] concerns Mus musculus. The experiment in a line: Neurotoxicity in CF1 albino mouse assessed as motor impairment at 30 mg/kg, ip after 0.5 hrs. The series is classed as toxicity, organism-based. Set-up: dose 30 mg/kg, route intraperitoneal. As to conditions: in vivo.
Series [5] deals with Mus musculus. Nature of the series: Anticonvulsant activity in CF1 albino mouse assessed as inhibition of subcutaneous pentylenetetrazole-induced seizures at 30 mg/kg, ip after 4 hrs. Format: functional, organism-based. More on the design: dose 30 mg/kg. Put shortly: (§2)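 Adult male CF no. 1 albino mice (18-25 g) dosed ip with compound suspended in 0.5% methylcellulose (0.01 mL/g). Convulsant: pentylenetetrazol dissolved in 0.9% saline as a 0.85% solution for mice, given subcutaneously.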

Series [6] has as its system Mus musculus. The experiment in a line: Anticonvulsant activity in CF1 albino mouse assessed as inhibition of subcutaneous pentylenetetrazole-induced seizures at 100 mg/kg, ip after 4 hrs. The series is classed as functional, organism-based. More on the design: dose 100 mg/kg. Put shortly: as §2
In series [7] the test system is Mus musculus. The experiment in a line: Anticonvulsant activity in CF1 albino mouse assessed as inhibition of subcutaneous pentylenetetrazole-induced seizures at 300 mg/kg, ip after 0.5 hrs. The series is classed as functional, organism-based. More on the design: dose 300 mg/kg. Put shortly:
as §2

Series [8] has as its system Mus musculus. The experiment in a line: Neurotoxicity in CF1 albino mouse assessed as motor impairment at 300 mg/kg, ip after 0.5 hrs. Format: toxicity, organism-based. As to conditions: in vivo. More on the design: dose 300 mg/kg, route intraperitoneal.
The subject of series [9] is Mus musculus. The experiment in a line: Anticonvulsant activity in CF1 albino mouse assessed as inhibition of maximal electroshock-induced seizures at 100 mg/kg, ip after 4 hrs. Format: functional, organism-based. More on the design: dose 100 mg/kg. Put shortly:
as §1

Series [10] deals with Mus musculus. Nature of the series: Neurotoxicity in CF1 albino mouse assessed as motor impairment at 100 mg/kg, ip after 0.5 hrs. Set-up: dose 100 mg/kg, route intraperitoneal. Format: toxicity, organism-based. Particulars: in vivo.
The test system of series [11] is Mus musculus. The experiment in a line: Anticonvulsant activity in CF1 albino mouse assessed as inhibition of subcutaneous pentylenetetrazole-induced seizures at 100 mg/kg, ip after 0.5 hrs. Format: functional, organism-based. More on the design: dose 100 mg/kg. Put shortly: as §2
For series [12], the system named is Mus musculus. Nature of the series: Anticonvulsant activity in CF1 albino mouse assessed as inhibition of maximal electroshock-induced seizures at 30 mg/kg, ip after 4 hrs. The series is classed as functional, organism-based. More on the design: dose 30 mg/kg. Put shortly: as §1
Series [13] relates to Mus musculus. Nature of the series: Anticonvulsant activity in CF1 albino mouse assessed as inhibition of subcutaneous pentylenetetrazole-induced seizures at 300 mg/kg, ip after 4 hrs. Format: functional, organism-based. More on the design: dose 300 mg/kg. Put shortly: as §2
Series [14] relates to Mus musculus. The experiment in a line: Anticonvulsant activity in CF1 albino mouse assessed as inhibition of maximal electroshock-induced seizures at 300 mg/kg, ip after 4 hrs. The series is classed as functional, organism-based. More on the design: dose 300 mg/kg. Put shortly:
as §1

Series [15] has as its system Mus musculus. The experiment in a line: Neurotoxicity in CF1 albino mouse assessed as motor impairment at 300 mg/kg, ip after 4 hrs. Set-up: dose 300 mg/kg, route intraperitoneal. Format: toxicity, organism-based. Particulars: in vivo.
The test system of series [16] is Mus musculus. The experiment in a line: Anticonvulsant activity in CF1 albino mouse assessed as inhibition of maximal electroshock-induced seizures at 300 mg/kg, ip after 0.5 hrs. Format: functional, organism-based. Set-up: dose 300 mg/kg. Put shortly: as §1
In series [17] the test system is Mus musculus. The experiment in a line: Neurotoxicity in CF1 albino mouse assessed as motor impairment at 30 mg/kg, ip after 4 hrs. Particulars: in vivo. Format: toxicity, organism-based. Set-up: dose 30 mg/kg, route intraperitoneal.
Series [18] relates to Mus musculus. Nature of the series: Anticonvulsant activity in CF1 albino mouse assessed as inhibition of subcutaneous pentylenetetrazole-induced seizures at 30 mg/kg, ip after 0.5 hrs. Set-up: dose 30 mg/kg. Format: functional, organism-based. Put shortly: as §2
For series [19], the system named is Rattus norvegicus. The experiment in a line: Neurotoxicity in Sprague-Dawley rat assessed as motor impairment at 30 mg/kg, po after 0.25 to 4 hrs. As to conditions: in vivo.
Series [20] relates to Rattus norvegicus. Nature of the series: Anticonvulsant activity in Sprague-Dawley rat assessed as inhibition of maximal electroshock-induced seizures at 30 mg/kg, po after 30 mins.
The test system of series [21] is Rattus norvegicus. The experiment in a line: Anticonvulsant activity in Sprague-Dawley rat assessed as inhibition of maximal electroshock-induced seizures at 30 mg/kg, po after 15 mins.
For series [22], the system named is Rattus norvegicus. Nature of the series: Anticonvulsant activity in Sprague-Dawley rat assessed as inhibition of maximal electroshock-induced seizures at 30 mg/kg, po after 1 hr.
Series [23] is filed under the species Rattus norvegicus. Nature of the series: Protective index, ratio of TD50 for rat to ED50 for maximal electroshock-induced rat seizure model.
The test system of series [24] is Rattus norvegicus. The experiment in a line: Anticonvulsant activity in Sprague-Dawley rat assessed as inhibition of maximal electroshock-induced seizures at 30 mg/kg, po after 2 hrs.
Series [25] has as its system Rattus norvegicus. Nature of the series: Anticonvulsant activity in po dosed rat assessed as inhibition of maximal electroshock-induced seizures.

Calls of active or inactive are those of the source. No cut-off for these calls is given here.

As for `CC(C)(C)C(=O)NCc1ccc(S(N)(=O)=O)cc1`, the result in series [1], in [3], in series [5], in series [6], in [7] and in [9] was inactive. Further, the result in [11], in series [12], in series [13], in series [14], in [16] and in series [18] was inactive. The Activity entry in series [2], in series [4], in series [8], in series [10], in series [15] and in [17] was “Non-toxic” each time.
In the case of `CCC(C(=O)Nc1ccc(S(N)(=O)=O)cc1)C(C)(C)C` (stereo not drawn), the Activity result in [19], in series [2], in [4], in series [8], in series [10] and in [15] was “Non-toxic” each time. In series [17], the Activity entry is given as “Non-toxic”. Further, the result in series [1], in series [20], in [3], in [5], in [6] and in series [7] was inactive. In addition, the result in [21], in [22], in series [11], in [12], in series [13] and in series [16] was inactive. Besides, the outcome in series [18] was inactive. For the same molecule, the result in series [14] was Active.
As to `CC(C)(C)CC(=O)NCc1ccc(S(N)(=O)=O)cc1`, the Activity entry in [19], in series [2], in [4], in [8], in series [10] and in series [15] was “Non-toxic” throughout. For the same molecule, the Activity entry in series [17] was “Non-toxic”. Also, the outcome in series [1], in [20], in series [3], in series [5], in series [6] and in series [7] was inactive. Besides, the result in series [21], in series [11], in [12], in series [13], in series [16] and in series [18] was inactive. Besides, in series [14], the result was Active.
For the molecule `CC1(C)C(C(=O)Nc2nnc(S(N)(=O)=O)s2)C1(C)C`, in series [23], the “Ratio TD50/ED50” value is over 50.
Turning to `CC(C)C(C(=O)Nc1ccc(S(N)(=O)=O)cc1)C(C)(C)C` (stereo not drawn), the Activity result in series [19], in series [2], in series [4], in series [8], in series [10] and in [15] was “Non-toxic” throughout. Further, the Activity result in series [17] is given as “Non-toxic”. Further, the outcome in series [20], in series [3], in [5], in series [6], in series [7] and in series [21] was inactive. In addition, the result in [24], in [22], in series [11], in series [12], in series [13] and in series [16] was inactive. Moreover, the result in series [18] was inactive. For the same molecule, the outcome in series [9] and in series [14] was Active. In addition, in [23], the “Ratio TD50/ED50” value is listed as over 27.7. Moreover, in series [25], the median effective dose (ED50) (commonly the midpoint of the dose-response relation) came to 18 mg/kg.
As for `CCCC(CCC)C(=O)Nc1ccc(S(N)(=O)=O)cc1`, the ED50 in series [25] stood at 21 mg/kg.
The same measure, in the same setting: under `CC1(C)C(C(=O)Nc2ccc(S(N)(=O)=O)cc2)C1(C)C` stands 26 mg/kg.
Take `CC(C)C(C(=O)Nc1ccc(S(N)(=O)=O)cc1)C(C)C`: the Activity result in series [19], in series [2], in series [4], in [8], in [10] and in series [15] was “Non-toxic” throughout. The Activity result in [17] is “Non-toxic”. Moreover, the result in series [1], in series [20], in [3], in series [5], in series [6] and in series [7] was inactive. Moreover, the outcome in series [21], in series [9], in [24], in [22], in series [11] and in series [12] was inactive. Further, the result in [13], in series [14], in [16] and in series [18] was inactive.
As for `CCC(C)C(CC)C(=O)Nc1ccc(S(N)(=O)=O)cc1` (stereo not drawn), the Activity entry in series [19], in series [2], in [4], in series [8], in series [10] and in [15] was “Non-toxic” in each case. Moreover, the Activity entry in [17] is recorded as “Non-toxic”. Besides, the result in series [20], in series [3], in series [5], in [6], in series [7] and in series [21] was inactive. Besides, the outcome in [11], in series [12], in series [13] and in series [18] was inactive. The result in series [9], in series [24] and in [14] was Active.
Regarding `CCC(CC)C(=O)NCCc1ccc(S(N)(=O)=O)cc1`, the Activity result in series [19], in [2], in series [4], in series [8], in [10] and in series [15] was “Non-toxic” each time. Besides, the Activity result in series [17] is “Non-toxic”. Further, the outcome in series [1], in series [3], in [5], in series [6], in series [7] and in series [11] was inactive. The outcome in series [13], in series [16] and in series [18] was inactive. For the same molecule, the outcome in [12] and in series [14] was Active.
With `CCCC(CCC)C(=O)Nc1nnc(S(N)(=O)=O)s1`, in [23], the “Ratio TD50/ED50” value is given as over 50.
